≈ marks a conversion by molar mass, not a printed value.
Assays:
Format in all cases: functional
Enterococcus faecalis = experiment: Antibacterial activity against Enterococcus faecalis ATCC 29212 after overnight incubation by broth dilution method
Method in brief: (§1)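 CLSI broth microdilution MIC. Compounds dissolved in methanol, diluted to working solution in Brain Heart Infusion broth. Organisms recovered in broth 18–24 h at 37 °C, 5% CO2; inoculum from colonies suspended in saline. Test range 0.016–32 (final), incubated 24 h at 37 °C. MIC taken as the lowest concentration inhibiting visible growth. Run in duplicate with drug-free and solvent-blank columns; final methanol 1.25%.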

Enterococcus faecium = experiment: Antibacterial activity against Enterococcus faecium ATCC 35667 after overnight incubation by broth dilution method; method in brief: as §1
Staphylococcus aureus [1] = experiment: Antibacterial activity against Staphylococcus aureus ATCC 29213 after overnight incubation by broth dilution method
Method in brief: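 CLSI broth microdilution MIC. Compounds dissolved in methanol, diluted to working solution in Mueller-Hinton broth. Strain recovered in broth 18–24 h at 37 °C, 5% CO2; colonies suspended in saline for inoculum. Final test range 0.016–32, plates incubated 24 h at 37 °C. MIC read as the lowest concentration preventing visible growth. Duplicates, with drug-free and solvent-blank columns; final methanol 1.25%.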

Staphylococcus aureus [2] = experiment: Antibacterial activity against methicillin-resistant Staphylococcus aureus ATCC 43300 after overnight incubation by broth dilution method
Method in brief: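 CLSI broth dilution MIC in Mueller-Hinton broth. Compounds were dissolved in methanol, diluted in broth, and tested over a two-fold range, with final methanol 1.25% in the top well. Inoculum was colonies in saline after 18–24 h growth at 37 °C in 5% CO2. Plates ran 24 h at 37 °C. MIC was the lowest concentration preventing visible growth. Duplicate wells, drug-free and solvent controls.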

Staphylococcus aureus [3] = experiment: Antibacterial activity against methicillin-resistant Staphylococcus aureus ATCC 43300 infected in neutropenic mouse assessed as mouse survival rate at 40 mg/kg, iv administered 1 hr post infection relative to control; settings: ATCC 43300, iv
Method in brief: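 Female ICR mice (23–25 g) were made neutropenic with cyclophosphamide ip, 150 mg/kg 4 days and 100 mg/kg 1 day before infection. They were infected ip with 0.5 mL of ~10⁷ CFU/mL MRSA, then given compound iv at 40 mg/kg 1 h post-infection, with tiamulin given the same way as comparator. 10 mice per group; survival recorded.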

| SMILES | MIC (Enterococcus faecalis) | MIC (Enterococcus faecium) | MIC (Staphylococcus aureus [1]) | MIC (Staphylococcus aureus [2]) | survival at 40 mg/kg (Staphylococcus aureus [3]) |
| --- | --- | --- | --- | --- | --- |
| C=C[C@]1(C)C[C@@H](OC(=O)CN2CCN(C(=O)CCl)CC2)[C@]2(C)[C@H](C)CC[C@]3(CCC(=O)[C@H]32)[C@@H](C)[C@@H]1O | > 32 µg/mL | > 32 µg/mL | > 32 µg/mL | > 32 µg/mL | – |
| C=C[C@]1(C)C[C@@H](OC(=O)CSC(C)(C)CNC(=O)[C@H](N)C(C)C)[C@]2(C)[C@H](C)CC[C@]3(CCC(=O)[C@H]32)[C@@H](C)[C@@H]1O [VALNEMULIN] | 1 µg/mL (≈ 1.77 µM) | > 32 µg/mL | 0.125 µg/mL (≈ 0.221 µM) | 0.03 µg/mL (≈ 0.0531 µM) | – |
| C=C[C@]1(C)C[C@@H](OC(=O)CS[C@@H]2C[C@H]3CC[C@@H](C2)N3C)[C@]2(C)[C@H](C)CC[C@]3(CCC(=O)[C@H]32)[C@@H](C)[C@@H]1O [RETAPAMULIN] | – | > 32 µg/mL | 0.0625 µg/mL (≈ 0.121 µM) | 0.0625 µg/mL (≈ 0.121 µM) | – |
| C=C[C@]1(C)C[C@@H](OC(=O)CN2CCN(C(=O)CN3CCN(c4ccc(O)cc4)CC3)CC2)[C@]2(C)[C@H](C)CC[C@]3(CCC(=O)[C@H]32)[C@@H](C)[C@@H]1O | 8 µg/mL (≈ 12 µM) | > 32 µg/mL | 2 µg/mL (≈ 3.01 µM) | 1 µg/mL (≈ 1.5 µM) | – |
| C=C[C@]1(C)C[C@@H](OC(=O)CN2CCN(C(=O)CN3CCN(c4ccccc4Cl)CC3)CC2)[C@]2(C)[C@H](C)CC[C@]3(CCC(=O)[C@H]32)[C@@H](C)[C@@H]1O | 4 µg/mL (≈ 5.85 µM) | > 32 µg/mL | 0.5 µg/mL (≈ 0.732 µM) | 0.015 µg/mL (≈ 0.022 µM) | – |
| C=C[C@]1(C)C[C@@H](OC(=O)CN2CCN(C(=O)CN3CCN(c4ccccc4OC)CC3)CC2)[C@]2(C)[C@H](C)CC[C@]3(CCC(=O)[C@H]32)[C@@H](C)[C@@H]1O | 4 µg/mL (≈ 5.89 µM) | > 32 µg/mL | 0.5 µg/mL (≈ 0.736 µM) | 0.5 µg/mL (≈ 0.736 µM) | – |
| C=C[C@]1(C)C[C@@H](OC(=O)CO)[C@]2(C)[C@H](C)CC[C@]3(CCC(=O)[C@H]32)[C@@H](C)[C@@H]1O [PLEUROMULIN] | 16 µg/mL (≈ 42.3 µM) | > 32 µg/mL | 8 µg/mL (≈ 21.1 µM) | 2 µg/mL (≈ 5.28 µM) | – |
| C=C[C@]1(C)C[C@@H](OC(=O)CN2CCN(C(=O)CN3CCN(c4ccc(C)cc4)CC3)CC2)[C@]2(C)[C@H](C)CC[C@]3(CCC(=O)[C@H]32)[C@@H](C)[C@@H]1O | 2 µg/mL (≈ 3.02 µM) | > 32 µg/mL | 0.25 µg/mL (≈ 0.377 µM) | 0.125 µg/mL (≈ 0.189 µM) | – |
| C=C[C@]1(C)C[C@@H](OC(=O)CN2CCN(C(=O)CN3CCN(c4cccc(Cl)c4)CC3)CC2)[C@]2(C)[C@H](C)CC[C@]3(CCC(=O)[C@H]32)[C@@H](C)[C@@H]1O | 2 µg/mL (≈ 2.93 µM) | > 32 µg/mL | 0.25 µg/mL (≈ 0.366 µM) | 0.03 µg/mL (≈ 0.0439 µM) | – |
| C=C[C@]1(C)C[C@@H](OC(=O)CN2CCN(C(=O)CN3CCN(C)CC3)CC2)[C@]2(C)[C@H](C)CC[C@]3(CCC(=O)[C@H]32)[C@@H](C)[C@@H]1O | 2 µg/mL (≈ 3.41 µM) | > 32 µg/mL | 0.5 µg/mL (≈ 0.852 µM) | 0.125 µg/mL (≈ 0.213 µM) | – |
| C=C[C@]1(C)C[C@@H](OC(=O)CN2CCN(C(=O)CN3CCN(c4ccccc4C)CC3)CC2)[C@]2(C)[C@H](C)CC[C@]3(CCC(=O)[C@H]32)[C@@H](C)[C@@H]1O | 2 µg/mL (≈ 3.02 µM) | > 32 µg/mL | 0.25 µg/mL (≈ 0.377 µM) | 0.0625 µg/mL (≈ 0.0943 µM) | – |
| C=C[C@]1(C)C[C@@H](OC(=O)CN2CCN(C(=O)CN3CCN(c4cccc(OC)c4)CC3)CC2)[C@]2(C)[C@H](C)CC[C@]3(CCC(=O)[C@H]32)[C@@H](C)[C@@H]1O | 2 µg/mL (≈ 2.95 µM) | > 32 µg/mL | 0.25 µg/mL (≈ 0.368 µM) | 0.25 µg/mL (≈ 0.368 µM) | – |
| C=C[C@]1(C)C[C@@H](OC(=O)CN2CCN(C(=O)CN3CCN(c4ccccc4)CC3)CC2)[C@]2(C)[C@H](C)CC[C@]3(CCC(=O)[C@H]32)[C@@H](C)[C@@H]1O | 4 µg/mL (≈ 6.16 µM) | > 32 µg/mL | 0.25 µg/mL (≈ 0.385 µM) | 0.125 µg/mL (≈ 0.193 µM) | – |
| C=C[C@]1(C)C[C@@H](OC(=O)CN2CCN(C(=O)CN3CCN(c4ccc(Cl)cc4)CC3)CC2)[C@]2(C)[C@H](C)CC[C@]3(CCC(=O)[C@H]32)[C@@H](C)[C@@H]1O | 2 µg/mL (≈ 2.93 µM) | > 32 µg/mL | 0.125 µg/mL (≈ 0.183 µM) | 0.015 µg/mL (≈ 0.022 µM) | 50% |
| C=C[C@]1(C)C[C@@H](OC(=O)CN2CCN(C(=O)CN3CCN(c4ccc([N+](=O)[O-])cc4)CC3)CC2)[C@]2(C)[C@H](C)CC[C@]3(CCC(=O)[C@H]32)[C@@H](C)[C@@H]1O | 1 µg/mL (≈ 1.44 µM) | > 32 µg/mL | 0.125 µg/mL (≈ 0.18 µM) | 0.015 µg/mL (≈ 0.0216 µM) | – |
| C=C[C@]1(C)C[C@@H](OC(=O)CN2CCN(C(=O)CN3CCN(c4cccc(O)c4)CC3)CC2)[C@]2(C)[C@H](C)CC[C@]3(CCC(=O)[C@H]32)[C@@H](C)[C@@H]1O | 2 µg/mL (≈ 3.01 µM) | > 32 µg/mL | 0.5 µg/mL (≈ 0.752 µM) | 0.25 µg/mL (≈ 0.376 µM) | – |
| C=C[C@]1(C)C[C@@H](OC(=O)CN2CCN(C(=O)CN3CCN(c4ccccc4O)CC3)CC2)[C@]2(C)[C@H](C)CC[C@]3(CCC(=O)[C@H]32)[C@@H](C)[C@@H]1O | 2 µg/mL (≈ 3.01 µM) | > 32 µg/mL | 1 µg/mL (≈ 1.5 µM) | 0.5 µg/mL (≈ 0.752 µM) | – |
| C=C[C@]1(C)C[C@@H](OC(=O)CN2CCN(C(=O)CN3CCN(c4cccc(C)c4)CC3)CC2)[C@]2(C)[C@H](C)CC[C@]3(CCC(=O)[C@H]32)[C@@H](C)[C@@H]1O | 4 µg/mL (≈ 6.03 µM) | > 32 µg/mL | 0.5 µg/mL (≈ 0.754 µM) | 0.25 µg/mL (≈ 0.377 µM) | – |
| C=C[C@]1(C)C[C@@H](OC(=O)CN2CCN(C(=O)CN3CCN(c4ccc(OC)cc4)CC3)CC2)[C@]2(C)[C@H](C)CC[C@]3(CCC(=O)[C@H]32)[C@@H](C)[C@@H]1O | 2 µg/mL (≈ 2.95 µM) | > 32 µg/mL | 0.5 µg/mL (≈ 0.736 µM) | 0.25 µg/mL (≈ 0.368 µM) | – |
| C=C[C@]1(C)C[C@@H](OC(=O)CN2CCN(C(=O)CN3CCN(c4cccc([N+](=O)[O-])c4)CC3)CC2)[C@]2(C)[C@H](C)CC[C@]3(CCC(=O)[C@H]32)[C@@H](C)[C@@H]1O | 2 µg/mL (≈ 2.88 µM) | > 32 µg/mL | 0.25 µg/mL (≈ 0.36 µM) | 0.0625 µg/mL (≈ 0.0901 µM) | – |
| C=C[C@]1(C)C[C@@H](OC(=O)CSCCN(CC)CC)[C@]2(C)[C@H](C)CC[C@]3(CCC(=O)[C@H]32)[C@@H](C)[C@@H]1O [TIAMULIN] | 2 µg/mL (≈ 4.05 µM) | > 32 µg/mL | 0.5 µg/mL (≈ 1.01 µM) | 0.125 µg/mL (≈ 0.253 µM) | 10% |
| C=C[C@]1(C)C[C@@H](OC(=O)CN2CCN(C(=O)CN3CCN(c4ccccc4[N+](=O)[O-])CC3)CC2)[C@]2(C)[C@H](C)CC[C@]3(CCC(=O)[C@H]32)[C@@H](C)[C@@H]1O | 2 µg/mL (≈ 2.88 µM) | > 32 µg/mL | 0.0625 µg/mL (≈ 0.0901 µM) | 0.0625 µg/mL (≈ 0.0901 µM) | – |
| C=C[C@]1(C)C[C@@H](OC(=O)CN2CCNCC2)[C@]2(C)[C@H](C)CC[C@]3(CCC(=O)[C@H]32)[C@@H](C)[C@@H]1O | 8 µg/mL (≈ 17.9 µM) | > 32 µg/mL | 2 µg/mL (≈ 4.48 µM) | 1 µg/mL (≈ 2.24 µM) | – |
